Results collected from several papers.
Compare with care: the assays were run in different laboratories.
Target: Acetylcholinesterase (ACHE, Homo sapiens, UniProt P22303)
Mode: inhibitor

With `Cn1cc(-c2cc(C(=O)NN=Cc3ccccc3F)no2)c2ccccc21` the IC50 was > 100 µM (enzyme activity).
With `CN(C)c1ccc(/C=N/n2c(-c3cc([N+](=O)[O-])c[nH]3)n[nH]c2=S)c(O)c1` the IC50 was 21.2 µM (enzyme activity, Ellman).
With `C#CCN(C)CCCCCCOCc1ccc(CN(C)c2c3c(nc4ccccc24)CCCC3)cc1` the IC50 was 1.57 µM (enzyme activity, Ellman).
`Cn1cc(-c2cc(C(=O)NN=Cc3ccccc3O)no2)c2ccccc21` gave an IC50 of > 100 µM (enzyme activity).
`CNC(=O)c1ccc(-c2cnn3ccc(C(=O)N(C)c4ccc(Cl)c(C(=O)OC)c4)cc23)cc1` gave an IC50 of > 30 µM (cell-free assay).
With `O=C(NCCN1CCCCC1)c1ccc(F)cc1` the IC50 was 3.1 µM (enzyme activity, Ellman).
For `C#CCN(C)CCCCCOc1cccc(CN(C)c2c3c(nc4ccccc24)CCCC3)c1`, the IC50 was 2.6 µM (enzyme activity, Ellman).
The IC50 of `Cn1cc(-c2cc(C(=O)NN=Cc3ccccc3Cl)no2)c2ccccc21` is reported as > 100 µM (enzyme activity).
The IC50 of `COc1ccc(S(=O)(=O)Oc2cc(OC)ccc2C=NNC(=O)c2ccc(F)cc2)cc1` is reported as 0.0919 µM (enzyme activity, Ellman).
With `C#CCN(C)CCCCCOCc1ccc(CN(C)c2c3c(nc4ccccc24)CCCC3)cc1` the IC50 was 4.84 µM (enzyme activity, Ellman).
`O=[N+]([O-])c1c[nH]c(-c2n[nH]c(=S)n2/N=C/c2ccc(F)cc2)c1` gave an IC50 of 8.2 µM (enzyme activity, Ellman).
For `O=C(NCCN1CCCCC1)c1cccc(Cl)c1`, the IC50 was 0.63 µM (enzyme activity, Ellman).
`O=[N+]([O-])c1c[nH]c(-c2n[nH]c(=S)n2/N=C/c2c(O)cc(O)cc2O)c1` gave an IC50 of 6.2 µM (enzyme activity, Ellman).
The IC50 of `C#CCN(C)CCCCCCOc1cccc(CN(C)c2c3c(nc4ccccc24)CCCC3)c1` is reported as 1.16 µM (enzyme activity, Ellman).
`O=[N+]([O-])c1c[nH]c(-c2n[nH]c(=S)n2/N=C/c2ccc(F)c(O)c2)c1` has an IC50 of 9.2 µM (enzyme activity, Ellman).
The IC50 of `O=C(NCCN1CCCCC1)c1cccc([N+](=O)[O-])c1` is reported as 2 µM (enzyme activity, Ellman).
`O=[N+]([O-])c1c[nH]c(-c2n[nH]c(=S)n2/N=C/c2ccc(Br)c(Cl)c2)c1` has an IC50 of 22.9 µM (enzyme activity, Ellman).
`O=C(NCCN1CCCCC1)c1ccccc1[N+](=O)[O-]` gave an IC50 of 19 µM (enzyme activity, Ellman).
The IC50 of `O=[N+]([O-])c1c[nH]c(-c2n[nH]c(=S)n2/N=C/c2ccc(F)c([N+](=O)[O-])c2)c1` is reported as 15.5 µM (enzyme activity, Ellman).
The IC50 of `COc1ccc(S(=O)(=O)Oc2ccc3ccccc3c2C=NNC(=O)c2ccc(F)cc2)cc1` is reported as 0.114 µM (enzyme activity, Ellman).
